In the library only some 2.5% were active in any assay of this set; here they are far more common.
SENP1 inh – blocks the human SENP1 SUMO protease catalytic domain | Q9P0U3 | recombinant SENP1 catalytic domain, CyPet-SUMO1-YPet FRET cleavage | inhibition, % at 10 µM | hit rate 0.21% among 360,000;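 active = inhibition at least 30% at 10 µM, raw YFP signal under a set limit, fluorescence ratio 0.5 to 1.5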
Target sequence (Q9P0U3 419-644 limits assumed): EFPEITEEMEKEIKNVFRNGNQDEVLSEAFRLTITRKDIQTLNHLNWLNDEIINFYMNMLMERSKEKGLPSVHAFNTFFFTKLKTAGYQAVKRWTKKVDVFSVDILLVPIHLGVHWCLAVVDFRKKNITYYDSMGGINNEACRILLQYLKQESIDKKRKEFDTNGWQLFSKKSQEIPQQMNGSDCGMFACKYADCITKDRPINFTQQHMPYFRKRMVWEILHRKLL
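Test system: human SENP1 catalytic domain; medium: Tris pH 8 buffer plus EDTA, NaCl, BME, BSA, NP40, catalase; incubation: 50 min reaction at room temperature; technique: FRET, CFP and YFP emission; controls: no-enzyme low control and enzyme-plus-DMSO high control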
SENP8 block-1 – inhibitors of human SENP8 protease | recombinant SENP8, Nedd8 substrate fluorescence | hit rate 0.64% among 360,000 | Q96LD8 | inhibition, % at 20 µM | AID 602440; in the data active = inhibition mostly above about 40%, no sharp cut-off; inactive = mostly below about 27%
Target sequence (Q96LD8 whole entry, looked up): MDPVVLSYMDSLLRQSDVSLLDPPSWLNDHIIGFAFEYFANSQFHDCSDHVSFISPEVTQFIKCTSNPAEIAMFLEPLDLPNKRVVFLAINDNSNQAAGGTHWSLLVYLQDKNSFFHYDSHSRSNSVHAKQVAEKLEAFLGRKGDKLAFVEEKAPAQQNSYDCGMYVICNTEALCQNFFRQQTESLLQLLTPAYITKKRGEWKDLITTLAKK
SENP7 inh – inhibitors of human SENP7 protease; Q9BQF6; recombinant SENP7, Z-RLRGG-aminoluciferin luminescence, 40 min; inhibition, % at 5 µM; hit rate 1.5% among 330,000;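 active = inhibition above about 50% at the single test dose, limit read from the data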
SENP6 inh – inhibitors of human SENP6 protease | Recombinant SENP6 catalytic domain, aminoluciferin luminescence | inhibition, % at 10 µM | hit rate 1.8% among 330,000 | AID 2599;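 active = inhibition above about 50% at the single tested dose, limit read from the data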
SENP8 block-2 – SENP8 protease inhibition; Q96LD8; purified SENP8, Z-RLRGG-aminoluciferin cleavage, luminescence; inhibition, % at 10 µM; hit rate 1.2% among 330,000; AID 2540; in the data active = inhibition above about 50%
SENP8 conf – confirmation of human SENP8 protease inhibitors | shares compounds with SENP7 inh | Recombinant SENP8, Z-RLRGG-aminoluciferin luminescence, 60 min | inhibition, % at 12.5 µM | hit rate 40% among 6,200 | AID 488912;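 active = mean inhibition across replicates above about 50%, limit read from the data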
SENP6 conf – human SENP6 inhibition, confirmed | shares compounds with SENP7 inh | inhibition, % at 12.5 µM | hit rate 58% among 6,200 | recombinant SENP6, Z-RLRGG-aminoluciferin luminescence | AID 488915
SENP7 conf – confirmation of human SENP7 protease inhibitors. shares compounds with SENP7 inh. recombinant SENP7, Z-RLRGG-aminoluciferin luminescence, 40 min. inhibition, % at 12.5 µM. hit rate 69% among 6,200. AID 488917
Casp3 SENP sel – caspase-3 inhibition (SENP selectivity assay); shares compounds with SENP7 inh; purified caspase-3, Z-DEVD-aminoluciferin luminescence, 60 min; inhibition, % at 12.5 µM; hit rate 60% among 6,200; AID 488918;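 active = mean inhibition above about 50%, limit read from the data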
Target sequence (P42574 28-227 limits assumed): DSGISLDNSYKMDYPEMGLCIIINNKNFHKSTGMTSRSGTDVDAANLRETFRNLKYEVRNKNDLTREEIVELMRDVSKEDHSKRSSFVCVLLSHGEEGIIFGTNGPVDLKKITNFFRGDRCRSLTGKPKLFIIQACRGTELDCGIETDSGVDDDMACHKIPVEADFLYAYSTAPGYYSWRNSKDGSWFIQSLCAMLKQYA
SENP luc ctr – luminescence interference (SENP counter-screen); hit rate 39% among 6,200; inhibition, % at 12.5 µM; Pre-incubated SENP8/Z-RLRGG-aminoluciferin, luciferase luminescence interference; shares compounds with SENP7 inh;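 active = mean inhibition above about 50% when retested at one dose, limit read from the data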
Each line names hits and unclear results; the compound was inactive in the other large screens (follow-up assays come after a bar, where shown).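 The calls were made as follows, unless noted: active = mean inhibition above about 50% in the one-dose retest (limit read from the data); inactive = the rest.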

COc1ccc(/C=C2\SC(=S)N(CC(=O)N3CCN(C)CC3)C2=O)cc1	none
COc1ccc(C(=O)Nc2ccc(NC(=O)c3ccco3)cc2)cc1	none
COc1ccc(-n2c(=O)[nH]c3cc(C(=O)NCCc4ccccc4)ccc3c2=O)cc1OC	none
Cc1ccc(-c2nc3ccsc3c(=O)o2)cc1	SENP7 inh 52.2, SENP6 inh 55.0 | SENP8 conf inactive | SENP6 conf inactive | SENP7 conf 67.3 | Casp3 SENP sel inactive | SENP luc ctr 55.9
O=C(Cc1ccccc1[N+](=O)[O-])NCCCc1ccccc1	none
COc1ccc(NC(=O)c2noc3c2CCC3)cc1	SENP7 inh 81, SENP8 block-2 71 | SENP8 conf inactive | SENP6 conf 77 | SENP7 conf 93 | Casp3 SENP sel 90 | SENP luc ctr 79
O=C(COC(=O)CNC(=O)C1CCCCC1)NCc1ccc(Cl)cc1	none
CC(C)(C)C(=O)N(Cc1ccc(Cl)cc1)c1cnccn1	none
CC(C)(C)C(=O)O/N=C(\N)c1ccc(-c2csnn2)cc1	none
CC(=O)Nc1nc2cc3c(cc2s1)OCO3	SENP7 inh 56, SENP6 inh 68 | SENP8 conf inactive | SENP6 conf 53 | SENP7 conf 86 | Casp3 SENP sel 83 | SENP luc ctr inactive
O=C(N/N=C/c1ccc(N2CCOCC2)cc1)c1ccc(NS(=O)(=O)c2cccs2)cc1	none
COc1ccc(-c2ccc(SC)nn2)cc1	SENP7 inh 100, SENP6 inh 95, SENP8 block-2 94 | SENP8 conf 98 | SENP6 conf 99 | SENP7 conf 102 | Casp3 SENP sel 98 | SENP luc ctr 80
O=C(/C=C/Nc1ccc(F)cc1Br)c1ccccc1	SENP7 inh 100.0, SENP6 inh 95.8, SENP8 block-2 94.5 | SENP8 conf inactive | SENP6 conf inactive | SENP7 conf inactive | Casp3 SENP sel 74.7 | SENP luc ctr inactive
COC(=O)c1[nH]c2ccc(C)cc2c1NC(=O)Oc1ccccc1	SENP6 inh 82, SENP8 block-2 51 | SENP8 conf inactive | SENP6 conf inactive | SENP7 conf inactive | Casp3 SENP sel inactive | SENP luc ctr inactive
Cc1ccc(C(O)C(=O)c2ccco2)cc1 (centres undefined)	SENP7 inh 75 | SENP8 conf inactive | SENP6 conf inactive | SENP7 conf inactive | Casp3 SENP sel inactive | SENP luc ctr inactive
O=C(/C=C/c1ccccc1)Nc1scc(-c2ccccc2)c1C(=O)O	none (no result: SENP7 inh, SENP6 inh, SENP8 block-2)
CCN(CC)S(=O)(=O)c1cc(NC(=O)C2CC(=O)N(Cc3ccccc3)C2)ccc1Cl (centres undefined)	none
Cc1cc(=O)[nH]c(SCCOc2ccc(OC(C)C)cc2)n1	SENP7 inh 89, SENP6 inh 94, SENP8 block-2 91 | SENP8 conf 91 | SENP6 conf 95 | SENP7 conf 100 | Casp3 SENP sel 95 | SENP luc ctr 58
O=C(O)c1ccc(N=NN2CCCCCC2)cc1	none
O=C1c2ccccc2C(=O)c2c1cccc2-n1nnc2ccccc21	none
CCn1c(O)c(C=Nc2ccccc2)sc1=S	SENP7 inh 69.7, SENP6 inh 80.8, SENP8 block-2 68.8 (no result: SENP1 inh, SENP8 block-1) | SENP8 conf inactive | SENP6 conf 50.9 | SENP7 conf 95.5 | Casp3 SENP sel 60.9 | SENP luc ctr inactive
CCOc1ccc2oc(C(=O)Nc3cc(C)ccn3)c(C)c2c1	SENP7 inh 97, SENP6 inh 93, SENP8 block-2 90 | SENP8 conf inactive | SENP6 conf 63 | SENP7 conf 76 | Casp3 SENP sel 83 | SENP luc ctr inactive
COCCn1c(C)cc(C(=O)COC(=O)c2cccnc2SC)c1C	SENP7 inh 84.8, SENP6 inh 87.5, SENP8 block-2 78.3 | SENP8 conf 86.1 | SENP6 conf 86.4 | SENP7 conf 97.8 | Casp3 SENP sel 91.1 | SENP luc ctr 69.1
CC(=O)Nc1ccc(S(=O)(=O)NC2CC(=O)N(c3ccc(C)cc3)C2)cc1 (centres undefined)	none
Cc1cnc(C(=O)Nc2ccccc2F)cn1	SENP6 inh 67.7 | SENP8 conf inactive | SENP6 conf inactive | SENP7 conf 73.8 | Casp3 SENP sel 74.6 | SENP luc ctr inactive
c1cnc2ccc(-c3ccc4ncccc4c3)cc2c1	SENP6 inh 76.8, SENP8 block-2 55.4 | SENP8 conf 72.2 | SENP6 conf 71.1 | SENP7 conf 87.3 | Casp3 SENP sel 65.4 | SENP luc ctr 75.5
Cc1ccc2nc(-c3ccccn3)oc2c1	SENP7 inh 81, SENP6 inh 83, SENP8 block-2 63 | SENP8 conf inactive | SENP6 conf 71 | SENP7 conf 95 | Casp3 SENP sel 89 | SENP luc ctr inactive
Clc1ccc(-c2nnc(SCc3ccon3)o2)c(Cl)c1	SENP7 inh 57.1, SENP6 inh 70.2, SENP8 block-2 61.3 | SENP8 conf inactive | SENP6 conf 62.1 | SENP7 conf 86.6 | Casp3 SENP sel 64.4 | SENP luc ctr 61.1
O=C1C(C=Nc2ccccc2)=C(O)c2ccccc21	SENP7 inh 99, SENP6 inh 98, SENP8 block-2 92 | SENP8 conf 87 | SENP6 conf 88 | SENP7 conf 100 | Casp3 SENP sel 94 | SENP luc ctr 61
CC(C)(Cc1nc2ccccc2[nH]1)c1nc2ccccc2[nH]1	none (no result: SENP7 inh, SENP6 inh, SENP8 block-2)
C=CCN(c1ccccc1OC)S(=O)(=O)c1cccc(C(=O)NCC(c2ccc(OC)cc2)N2CCCC2)c1 (centres undefined)	none (no result: SENP7 inh, SENP6 inh, SENP8 block-2)
Fc1c(CSC(=S)N2CCOCC2)cccc1CSC(=S)N1CCOCC1	none
Cc1ccc2ccc(C3C(=O)c4ccccc4C3=O)nc2c1	SENP6 inh 53.3, SENP8 block-2 52.3 | SENP8 conf inactive | SENP6 conf inactive | SENP7 conf inactive | Casp3 SENP sel 58.1 | SENP luc ctr inactive
Cc1ccc(NC(=O)CN(C)S(=O)(=O)c2cccs2)cc1C	none
Cc1cccc(NC(=S)NNC(=O)c2csc(C(C)C)c2)c1	SENP7 inh 86.9, SENP6 inh 77.0 | SENP8 conf inactive | SENP6 conf inactive | SENP7 conf inactive | Casp3 SENP sel inactive | SENP luc ctr inactive
O=C(Nc1ccccc1C(F)(F)F)C1CCN(C(=O)c2cccs2)CC1	none
O=C(NNC(=O)C1CC(c2cccs2)=NO1)Nc1ccccc1 (centres undefined)	none
O=C(C1CCC1)N1CCC(O)(c2cccc(F)c2)CC1	none
O=C(/C=C/c1ccccc1Cl)c1ccc(O)cc1	SENP7 inh 73, SENP6 inh 90, SENP8 block-2 82 | SENP8 conf inactive | SENP6 conf inactive | SENP7 conf inactive | Casp3 SENP sel inactive | SENP luc ctr 55

Source: PubChem BioAssay
